Source: ChEMBL document CHEMBL1147666, “Fluorinated amphiphilic amino acid derivatives as antioxidant carriers: a new class of protective agents” (J Med Chem, 2006)

How the values were obtained:
Mixed cortical cells [1] = assay: Inhibition of hydrogen peroxide-induced death of mixed cortical cells of E15 Sprague-Dawley rat embryo at 10 uM; format: functional; details: Mixed cortical cell
How it was run: (§1)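 Primary mixed cortical cultures from E15 Sprague-Dawley rat embryos, exposed 24 h to oxidotoxin (hydrogen peroxide, peroxynitrite or doxorubicin, 200 µM) plus antioxidant at 10 µM. Cell death measured by trypan blue absorbance at 590 nm. Reported as % inhibition of trypan blue absorbance versus vehicle, mean ± SEM, N = 10.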

[2] = test system: Radical scavenging activity; assay: Radical reducing potency by ABTS cation radical reduction assay per 30 mins at […]; format: functional
How it was run: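 ABTS cation radical reduction assay (modified Re et al.). Assay ABTS•+ 105 µM, test compound 0.5 mM final. Started by adding the test agent. Read every minute at 420 nm for 30 min. DMSO vehicle controls at 2.5% final. Output is reduced ABTS•+ in nmol/30 min, mean ± SEM, N = 10.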

Mixed cortical cells [3] = assay: Inhibition of peroxynitrite-induced death of mixed cortical cells of E15 Sprague-Dawley rat embryo at 10 uM; format: functional; details: Mixed cortical cell; how it was run: as §1
[4] = test system: Radical scavenging activity; assay: Hydroxyl radical scavenging activity by ABTS competition assay per 30 mins at 1 umol/mL; format: functional
How it was run: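 Fenton-initiated ABTS cation radical formation in distilled water adjusted to pH 5.0. Mix: ABTS 1 mM and FeSO4 0.5 mM (stock), test compound 1 mM in DMSO, 10% final DMSO in vehicle controls. Started by adding H2O2 10 mM (stock). Read at 420 nm every minute for 30 min. Output is quenched ABTS•+ in nmol/30 min, mean ± SEM, N = 10.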

Mixed cortical cells [5] = assay: Inhibition of doxorubicin-induced death of mixed cortical cells of E15 Sprague-Dawley rat embryo at 10 uM; format: functional; details: Mixed cortical cell; how it was run: as §1
Rotifers [6] = assay: Viability of rotifers against hydrogen peroxide toxicity at 10 uM; format: organism-based; details: Rotifera; read-out: Activity
How it was run: (§2)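 Whole rotifers of defined, uniform age from one stock culture; standardized viability assay. Animals exposed 24 h to oxidotoxin (hydrogen peroxide or doxorubicin) at 200 µM together with antioxidant at 10 µM. Vehicle-only controls run in parallel. Read-out is % viable organisms, mean ± SEM, N = 10; ANOVA with Bonferroni t-test vs vehicle.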

Rotifers [7] = assay: Viability of rotifers against doxorubicin toxicity at 10 uM; format: organism-based; details: Rotifera; read-out: Activity; how it was run: as §2

| SMILES | inhibition at 10 µM (Mixed cortical cells [1]) [%] | Activity [2] [nM] | inhibition at 10 µM (Mixed cortical cells [3]) [%] | Activity [4] [nM] | inhibition at 10 µM (Mixed cortical cells [5]) [%] | survival at 10 µM (Rotifers [6]) [%] | survival at 10 µM (Rotifers [7]) [%] |
| --- | --- | --- | --- | --- | --- | --- | --- |
| Cc1c(C)c2c(c(C)c1O)CCC(C)(C(=O)O)O2 (configuration not stated) [TROLOX] | 22.2 | 93.4 | 16.8 | 87.3 | 15.5 | 13 | 13.1 |
| O=C(O)CCc1c[nH]c2ccccc12 | 87.7 | 96.5 | 83.8 | 95.7 | 76.1 | 67.9 | 53.8 |
| O=C(O)CCCCC1CCSS1 (stereo not drawn) [LIPOIC ACID, ALPHA] | 15.1 | 44.1 | 13.1 | – | 14.8 | 14.1 | 13.3 |
| CC(C)(C)/[N+]([O-])=C/c1ccccc1 | 25 | 7.8 | 20.6 | 18.2 | 24.2 | 25.6 | 18.7 |
